# Measured values reported in publication PMC12037726 (Nature Communications, 2025).
# How the values were obtained:
# Mfd = biological target: T1, Mfd (Escherichia coli, UniProt P30958); assay: Isothermal titration calorimetry; format: binding, E. coli; conditions: ITC, 25 °C; no inhibitor
# T1 sequence (P30958 1-1148): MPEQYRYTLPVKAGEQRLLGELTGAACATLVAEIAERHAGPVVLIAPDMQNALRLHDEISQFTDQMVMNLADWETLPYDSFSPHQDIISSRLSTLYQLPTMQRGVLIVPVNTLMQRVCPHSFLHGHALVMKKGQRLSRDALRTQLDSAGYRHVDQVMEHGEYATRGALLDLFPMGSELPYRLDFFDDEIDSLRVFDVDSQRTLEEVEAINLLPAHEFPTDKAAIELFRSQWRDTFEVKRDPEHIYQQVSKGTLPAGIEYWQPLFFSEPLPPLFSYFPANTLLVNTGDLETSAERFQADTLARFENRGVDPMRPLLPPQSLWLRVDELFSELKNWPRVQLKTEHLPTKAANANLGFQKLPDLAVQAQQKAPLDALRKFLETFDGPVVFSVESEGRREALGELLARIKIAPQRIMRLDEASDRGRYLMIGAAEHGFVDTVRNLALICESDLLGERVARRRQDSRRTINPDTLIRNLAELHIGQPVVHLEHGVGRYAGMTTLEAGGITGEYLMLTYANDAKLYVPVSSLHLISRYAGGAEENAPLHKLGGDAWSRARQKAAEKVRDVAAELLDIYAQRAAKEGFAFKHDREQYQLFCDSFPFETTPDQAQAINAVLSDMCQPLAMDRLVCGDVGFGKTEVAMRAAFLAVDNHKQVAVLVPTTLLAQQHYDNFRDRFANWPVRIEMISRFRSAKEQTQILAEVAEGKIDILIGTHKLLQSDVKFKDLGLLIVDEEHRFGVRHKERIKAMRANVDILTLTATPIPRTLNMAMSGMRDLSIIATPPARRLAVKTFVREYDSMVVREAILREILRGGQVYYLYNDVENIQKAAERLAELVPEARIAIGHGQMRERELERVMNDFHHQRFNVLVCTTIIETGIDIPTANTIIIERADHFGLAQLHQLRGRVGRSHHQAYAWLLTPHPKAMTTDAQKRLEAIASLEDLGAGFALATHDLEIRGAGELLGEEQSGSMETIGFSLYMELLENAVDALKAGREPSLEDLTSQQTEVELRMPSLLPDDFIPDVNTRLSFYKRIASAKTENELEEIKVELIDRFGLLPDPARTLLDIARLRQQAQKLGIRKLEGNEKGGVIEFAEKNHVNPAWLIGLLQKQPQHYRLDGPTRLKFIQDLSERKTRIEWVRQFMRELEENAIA
# Summary of the method: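 Full-length E. coli Mfd (20 µM) in 0.1 M Tris, 0.2 M NaCl, 4% DMSO, pH 8 at 25 °C. Titrated with 20 injections of 2.5 µL of 200 µM test compound at 300 s intervals. For the competition run, Mfd was preincubated with test compound, then ATP (200 µM) binding was measured. A = Ka/Kapp. Performed in triplicate.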
# [1] = test system: K. pneumoniae ATCC 700603 wt; assay: Mouse lung infection, CFU in lung at 24 h; format: in vivo; conditions: MPN 10 mg/kg i.p.
# Summary of the method: (§1)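 Nine-week-old female C57BL/6J mice were anaesthetized with ketamine (79 mg/kg) and xylazine (9 mg/kg) i.p. Infected intranasally with 1 × 10^7 CFU in 20 µL PBS from late-exponential cultures. MPN was given at 10 mg/kg i.p. At 24 h mice were killed and the left lung homogenized in PBS. Lung CFU were counted by serial dilution on LB agar and expressed as log CFU per gram.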
# K. pneumoniae ∆mfd = assay: Mouse lung infection, CFU in lung at 24 h, ∆mfd mutant; format: in vivo; conditions: NF-NM102 6 mg/kg or MPN 10 mg/kg i.p.
# K. pneumoniae ALE = assay: Mouse lung infection, CFU in lung at 24 h; format: in vivo; conditions: MPN 10 mg/kg i.p.
# Summary of the method: as §1
# P. aeruginosa CIP27853 = assay: Mouse lung infection, CFU in lung at 24 h; format: in vivo; conditions: MPN at 10 mg/ml, i.p.
# HeLa cells = assay: Cytotoxicity, CellTiter96 AQueous; format: cell-based, human; conditions: 1 h; MPN 10 and 100 µM, NM102 10 and 300 µM, NM102 nanoformulation 1.29 and 5.16 mM
# Summary of the method: (§2)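 Cells grown in DMEM with 10% heat-inactivated FBS, 1 U/mL penicillin and 1 µg/mL streptomycin (37 °C, 5% CO2). At 70% confluency, trypsinised and seeded at 4 × 10^4 cells/well, then incubated overnight. Switched to antibiotic-free DMEM 2 h before assay. Exposed 1 h in HBSS with 10% DMSO or empty-nanoformulation controls. MTS reagent added for 1 h, A490 read. Reagent and compound backgrounds subtracted; normalised to untreated cells.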
# Vero cells = assay: Cytotoxicity, CellTiter96 AQueous; format: cell-based, monkey; conditions: 1 h; MPN 10 and 100 µM, NM102 10 and 300 µM, NM102 nanoformulation 1.29 and 5.16 mM
# Summary of the method: as §2
Kd (Mfd) [µM],Structure (SMILES),reduction of the bacterial load [1] [%],effect on bacterial burden of the ∆mfd mutant (K. pneumoniae ∆mfd),effect on bacterial load in the lung (K. pneumoniae ALE),decrease of bacterial load (P. aeruginosa CIP27853) [times],cytotoxicity (HeLa cells),cytotoxicity (Vero cells)
145 ± 9,Nc1ncnc2c1ncn2[C@@H]1O[C@H](COP(=O)(O)OP(=O)(O)OP(=O)(O)O)[C@@H](O)[C@H]1O [ATP],,,,,,
,"C[C@@H](O)[C@H]1C(=O)N2C(C(=O)O)=C(S[C@@H]3CN[C@H](C(=O)N(C)C)C3)[C@H](C)[C@H]12 [MPN, meropenem]",93,inhibited,no significant effect,26,no toxicity,induced cytotoxicity
